What all share (assay type): functional
One test deals with Pseudomonas aeruginosa. Briefly: Antibacterial activity against Pseudomonas aeruginosa strain 27853. The essentials: (§1)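 Broth microdilution MIC run to NCCLS standards: serial 2-fold dilutions in cation-adjusted Mueller–Hinton broth, inoculum ~5 × 10^5 CFU/mL, incubated 35 °C for 18–24 h. Trays were read by eye, and the MIC was taken as the lowest concentration giving complete growth inhibition (no visible turbidity).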

Test [1] has as its system Staphylococcus aureus. Briefly: Antibacterial activity against Staphylococcus aureus strain St au 29213. The essentials: as §1
The subject of another test is Escherichia coli. Briefly: Antibacterial activity against Escherichia coli strain 25922. Put shortly:
as §1

The next test concerns Enterococcus faecalis. Briefly: Antibacterial activity against Enterococcus faecalis strain 29212. Put shortly:
as §1

Test [2] deals with Staphylococcus aureus. The test is described as follows: Antibacterial activity against Staphylococcus aureus strain St au 33591 MRSA. The essentials:
as §1

Among the data in ChEMBL document CHEMBL1138748, “A prodrug approach toward the development of water soluble fluoroquinolones and structure--activity relationships of quinoline-3-carboxylic acids” (2004) are MIC values, retold here.

In brackets after ≈: the same amount, converted by molar mass.

What is called MIC is the smallest concentration in the dilution series that meets the test's criterion for growth inhibition. Lower therefore signals a more susceptible organism. On to `C[C@H]1CN(c2nc3c(cc2F)c(=O)c(C(=O)O)cn3-c2ccc(O)cc2)C[C@H]1N`, for which the MIC in the test on Pseudomonas aeruginosa came out at 0.78 µg/mL (≈ 1.96 µM); against Staphylococcus aureus [1], 0.4 µg/mL (≈ 1 µM); in the test on Escherichia coli it was 0.4 µg/mL (≈ 1 µM); against Enterococcus faecalis it was 1.56 µg/mL (≈ 3.92 µM); in the test on Staphylococcus aureus [2], 0.4 µg/mL (≈ 1 µM).
Regarding `O=C(O)c1cn(-c2ccc(O)cc2)c2nc(N3CC4CC3CN4)c(F)cc2c1=O` (stereo not given), the minimum inhibitory concentration (MIC) in the test on Pseudomonas aeruginosa is 3.13 µg/mL (≈ 7.9 µM); in the test with Staphylococcus aureus [1], 1.56 µg/mL (≈ 3.94 µM); against Escherichia coli it was 1.56 µg/mL (≈ 3.94 µM); in the test with Enterococcus faecalis it was above 50 µg/mL; in the test on Staphylococcus aureus [2], 3.13 µg/mL (≈ 7.9 µM).
Take `N[C@@H]1[C@H]2CN(c3cc4c(cc3F)c(=O)c(C(=O)O)cn4-c3ccc(O)cc3)C[C@@H]12`: the minimal inhibitory concentration (MIC) against Pseudomonas aeruginosa is 3.13 µg/mL (≈ 7.92 µM); with Staphylococcus aureus [1], 0.1 µg/mL (≈ 0.253 µM); in the test on Escherichia coli, 0.2 µg/mL (≈ 0.506 µM); in the test on Enterococcus faecalis, 1.56 µg/mL (≈ 3.95 µM); in the test on Staphylococcus aureus [2] it was 0.1 µg/mL (≈ 0.253 µM).
Turning to `COc1c(N2CC3CCCN(C)C3C2)c(F)cc2c(=O)c(C(=O)O)cn(-c3ccc(O)cc3)c12` (stereo not given), the minimal inhibitory concentration (MIC) against Pseudomonas aeruginosa amounted to 6.25 µg/mL (≈ 13.4 µM); against Staphylococcus aureus [1], 0.78 µg/mL (≈ 1.67 µM); against Escherichia coli, 0.4 µg/mL (≈ 0.856 µM); against Enterococcus faecalis it was 12.5 µg/mL (≈ 26.7 µM); against Staphylococcus aureus [2], 1.56 µg/mL (≈ 3.34 µM).
The like results for `COc1c(N2CCN(C)CC2)c(F)cc2c(=O)c(C(=O)O)cn(-c3ccc(O)cc3)c12` were, in that order, 3.13 µg/mL (≈ 7.32 µM), 0.4 µg/mL (≈ 0.936 µM), 0.1 µg/mL (≈ 0.234 µM), 3.13 µg/mL (≈ 7.32 µM) and 0.4 µg/mL (≈ 0.936 µM).
The like results for `C[C@@H](N)[C@H]1CCN(c2nc3c(cc2F)c(=O)c(C(=O)O)cn3-c2ccc(O)cc2)C1` were, in that order, 12.5 µg/mL (≈ 30.3 µM), 1.56 µg/mL (≈ 3.78 µM), 6.25 µg/mL (≈ 15.2 µM), 12.5 µg/mL (≈ 30.3 µM) and 1.56 µg/mL (≈ 3.78 µM).
The like results for `C[C@@H]1CN(c2cc3c(cc2F)c(=O)c(C(=O)O)cn3-c2ccc(O)cc2)C[C@H]1N` were, in that order, 1.56 µg/mL (≈ 3.93 µM), 0.2 µg/mL (≈ 0.503 µM), 0.2 µg/mL (≈ 0.503 µM), 1.56 µg/mL (≈ 3.93 µM) and 0.2 µg/mL (≈ 0.503 µM).
As for `COc1c(N2C[C@@H](C)[C@H](C)C2)c(F)cc2c(=O)c(C(=O)O)cn(-c3ccc(O)cc3)c12`, the MIC against Pseudomonas aeruginosa is 6.25 µg/mL (≈ 14.7 µM); in the test with Staphylococcus aureus [1], 0.78 µg/mL (≈ 1.83 µM); in the test with Escherichia coli it was 0.78 µg/mL (≈ 1.83 µM); against Enterococcus faecalis, 12.5 µg/mL (≈ 29.3 µM); with Staphylococcus aureus [2], 0.78 µg/mL (≈ 1.83 µM).
For the compound `O=C(O)c1cn(-c2ccc(O)cc2)c2cc(N3CC4CCCNC4C3)c(F)cc2c1=O` (stereo not given), the minimum inhibitory concentration (MIC) in the test with Pseudomonas aeruginosa worked out at 6.25 µg/mL (≈ 14.8 µM); against Staphylococcus aureus [1], 0.4 µg/mL (≈ 0.945 µM); against Escherichia coli, 1.56 µg/mL (≈ 3.68 µM); against Enterococcus faecalis, 3.13 µg/mL (≈ 7.39 µM); with Staphylococcus aureus [2], 0.4 µg/mL (≈ 0.945 µM).
As to `COc1c(N2C[C@@H]3[C@@H](N)[C@@H]3C2)c(F)cc2c(=O)c(C(=O)O)cn(-c3ccc(O)cc3)c12`, the MIC with Pseudomonas aeruginosa came to 1.56 µg/mL (≈ 3.67 µM); in the test with Staphylococcus aureus [1] it was 0.1 µg/mL (≈ 0.235 µM); against Escherichia coli, 0.1 µg/mL (≈ 0.235 µM); with Enterococcus faecalis it was 1.56 µg/mL (≈ 3.67 µM); against Staphylococcus aureus [2] it was 0.1 µg/mL (≈ 0.235 µM).
Turning to `N[C@H]1CN(c2nc3c(cc2F)c(=O)c(C(=O)O)cn3-c2ccc(O)cc2)CC12CC2`, the minimum inhibitory concentration (MIC) is 0.78 µg/mL (≈ 1.9 µM) against Pseudomonas aeruginosa; 0.2 µg/mL (≈ 0.487 µM) with Staphylococcus aureus [1]; 0.2 µg/mL (≈ 0.487 µM) in the test on Escherichia coli; 0.78 µg/mL (≈ 1.9 µM) with Enterococcus faecalis; 0.4 µg/mL (≈ 0.975 µM) with Staphylococcus aureus [2].
For the compound `C[C@H](N)[C@@H]1CCN(c2nc3c(cc2F)c(=O)c(C(=O)O)cn3-c2ccc(O)cc2)C1`, the minimum inhibitory concentration (MIC) in the test with Pseudomonas aeruginosa was 12.5 µg/mL (≈ 30.3 µM); against Staphylococcus aureus [1] it was 1.56 µg/mL (≈ 3.78 µM); against Escherichia coli it was 1.56 µg/mL (≈ 3.78 µM); in the test with Enterococcus faecalis, 6.25 µg/mL (≈ 15.2 µM); in the test with Staphylococcus aureus [2], 1.56 µg/mL (≈ 3.78 µM).
In the case of `NC1CCN(c2nc3c(cc2F)c(=O)c(C(=O)O)cn3-c2ccc(O)cc2)C1` (stereo not given), the minimal inhibitory concentration (MIC) against Pseudomonas aeruginosa was 1.56 µg/mL (≈ 4.06 µM); with Staphylococcus aureus [1], 0.78 µg/mL (≈ 2.03 µM); in the test on Escherichia coli, 1.56 µg/mL (≈ 4.06 µM); in the test with Enterococcus faecalis, above 50 µg/mL; in the test with Staphylococcus aureus [2] it was 0.78 µg/mL (≈ 2.03 µM).
In the case of `COc1c(N2CCNCC2)c(F)cc2c(=O)c(C(=O)O)cn(-c3ccc(O)cc3)c12`, the MIC in the test on Pseudomonas aeruginosa worked out at 6.25 µg/mL (≈ 15.1 µM); against Staphylococcus aureus [1], 0.2 µg/mL (≈ 0.484 µM); with Escherichia coli, 0.78 µg/mL (≈ 1.89 µM); against Enterococcus faecalis, 25 µg/mL (≈ 60.5 µM); against Staphylococcus aureus [2], 0.4 µg/mL (≈ 0.968 µM).
The like results for `C[C@H](N)[C@H]1CCN(c2cc3c(cc2F)c(=O)c(C(=O)O)cn3-c2ccc(O)cc2)C1` were, in that order, 25 µg/mL (≈ 60.8 µM), 0.4 µg/mL (≈ 0.972 µM), 1.56 µg/mL (≈ 3.79 µM), 3.13 µg/mL (≈ 7.61 µM) and 0.78 µg/mL (≈ 1.9 µM).
The like results for `N[C@H]1CN(c2cc3c(cc2F)c(=O)c(C(=O)O)cn3-c2ccc(O)cc2)CC12CC2` were, in that order, 6.25 µg/mL (≈ 15.3 µM), 0.4 µg/mL (≈ 0.977 µM), 0.78 µg/mL (≈ 1.91 µM), 6.25 µg/mL (≈ 15.3 µM) and 0.78 µg/mL (≈ 1.91 µM).
As for `COc1c(N2C[C@@H](C)[C@@H](C)C2)c(F)cc2c(=O)c(C(=O)O)cn(-c3ccc(O)cc3)c12`, the MIC with Pseudomonas aeruginosa came to 3.13 µg/mL (≈ 7.34 µM); with Staphylococcus aureus [1], 0.78 µg/mL (≈ 1.83 µM); in the test on Escherichia coli, 0.78 µg/mL (≈ 1.83 µM); against Enterococcus faecalis, 6.25 µg/mL (≈ 14.7 µM); in the test with Staphylococcus aureus [2], 0.78 µg/mL (≈ 1.83 µM).
As for `COc1c(N2C[C@@H](N)C3(CC3)C2)c(F)cc2c(=O)c(C(=O)O)cn(-c3ccc(O)cc3)c12`, the MIC with Pseudomonas aeruginosa was 3.13 µg/mL (≈ 7.12 µM); against Staphylococcus aureus [1], 0.78 µg/mL (≈ 1.77 µM); with Escherichia coli, 0.4 µg/mL (≈ 0.91 µM); against Enterococcus faecalis, 6.25 µg/mL (≈ 14.2 µM); against Staphylococcus aureus [2], 0.78 µg/mL (≈ 1.77 µM).
With `C[C@H](N)[C@H]1CCN(c2nc3c(cc2F)c(=O)c(C(=O)O)cn3-c2ccc(O)cc2)C1`, the MIC is 3.13 µg/mL (≈ 7.59 µM) against Pseudomonas aeruginosa; 0.78 µg/mL (≈ 1.89 µM) with Staphylococcus aureus [1]; 3.13 µg/mL (≈ 7.59 µM) against Escherichia coli; 3.13 µg/mL (≈ 7.59 µM) in the test on Enterococcus faecalis; 0.78 µg/mL (≈ 1.89 µM) in the test with Staphylococcus aureus [2].
Turning to `C[C@H]1CN(c2cc3c(cc2F)c(=O)c(C(=O)O)cn3-c2ccc(O)cc2)C[C@H]1N`, the MIC in the test on Pseudomonas aeruginosa was 1.56 µg/mL (≈ 3.93 µM); with Staphylococcus aureus [1], 0.2 µg/mL (≈ 0.503 µM); against Escherichia coli, 0.2 µg/mL (≈ 0.503 µM); against Enterococcus faecalis it was 1.56 µg/mL (≈ 3.93 µM); in the test on Staphylococcus aureus [2], 0.2 µg/mL (≈ 0.503 µM).
For the compound `N[C@@H]1CCC[C@@H]2CN(c3nc4c(cc3F)c(=O)c(C(=O)O)cn4-c3ccc(O)cc3)C[C@@H]21`, the MIC against Pseudomonas aeruginosa worked out at 6.25 µg/mL (≈ 14.3 µM); against Staphylococcus aureus [1] it was 0.4 µg/mL (≈ 0.912 µM); against Escherichia coli, 3.13 µg/mL (≈ 7.14 µM); with Enterococcus faecalis, 3.13 µg/mL (≈ 7.14 µM); with Staphylococcus aureus [2], 0.4 µg/mL (≈ 0.912 µM).
Regarding `COc1c(N2CCC(CN)C2)c(F)cc2c(=O)c(C(=O)O)cn(-c3ccc(O)cc3)c12` (stereo not given), the minimum inhibitory concentration (MIC) was 50 µg/mL (≈ 117 µM) with Pseudomonas aeruginosa; 3.13 µg/mL (≈ 7.32 µM) in the test with Staphylococcus aureus [1]; 6.25 µg/mL (≈ 14.6 µM) against Escherichia coli; 25 µg/mL (≈ 58.5 µM) against Enterococcus faecalis; 3.13 µg/mL (≈ 7.32 µM) with Staphylococcus aureus [2].
In the case of `C[C@@H]1CN(c2nc3c(cc2F)c(=O)c(C(=O)O)cn3-c2ccc(O)cc2)C[C@H]1N`, the MIC against Pseudomonas aeruginosa was determined as 0.78 µg/mL (≈ 1.96 µM); in the test with Staphylococcus aureus [1], 0.4 µg/mL (≈ 1 µM); in the test on Escherichia coli, 0.4 µg/mL (≈ 1 µM); against Enterococcus faecalis it was 1.56 µg/mL (≈ 3.92 µM); against Staphylococcus aureus [2], 0.4 µg/mL (≈ 1 µM).
Turning to `N[C@@H]1CN(c2nc3c(cc2F)c(=O)c(C(=O)O)cn3-c2ccc(O)cc2)CC12CC2`, the minimal inhibitory concentration (MIC) in the test on Pseudomonas aeruginosa turned out to be 3.13 µg/mL (≈ 7.63 µM); in the test on Staphylococcus aureus [1], 1.56 µg/mL (≈ 3.8 µM); in the test with Escherichia coli, 1.56 µg/mL (≈ 3.8 µM); against Enterococcus faecalis, 25 µg/mL (≈ 60.9 µM); with Staphylococcus aureus [2] it was 1.56 µg/mL (≈ 3.8 µM).
For `CN1CCN(c2nc3c(cc2F)c(=O)c(C(=O)O)cn3-c2ccc(O)cc2)CC1`, the MIC with Pseudomonas aeruginosa was 3.13 µg/mL (≈ 7.86 µM); against Staphylococcus aureus [1], 0.2 µg/mL (≈ 0.502 µM); in the test with Escherichia coli it was 0.05 µg/mL (≈ 0.126 µM); against Enterococcus faecalis, 1.56 µg/mL (≈ 3.92 µM); against Staphylococcus aureus [2] it was 0.2 µg/mL (≈ 0.502 µM).
As for `C[C@@H]1C[C@H](N)CN1c1cc2c(cc1F)c(=O)c(C(=O)O)cn2-c1ccc(O)cc1`, the MIC against Pseudomonas aeruginosa amounted to 50 µg/mL (≈ 126 µM); against Staphylococcus aureus [1], 0.78 µg/mL (≈ 1.96 µM); in the test on Escherichia coli, 3.13 µg/mL (≈ 7.88 µM); in the test with Enterococcus faecalis, 12.5 µg/mL (≈ 31.5 µM); in the test with Staphylococcus aureus [2], 0.78 µg/mL (≈ 1.96 µM).
